# Test: Toxicity liver stage against HepG2, at 10uM
# Assay type: cell-based
# Set-up: test concentration 10 uM, cell line HepG2-A16-CD81EGFP
# Details: human, HepG2-A16-CD81EGFP cells; read-out: INHIBITION
# Summary of the method: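 Uninfected HepG2-A16-CD81EGFP cells, 3 × 10^3 per well, 1536-well, plated on prespotted compound at 10 μM final, parasite-free screening media added to match infected plates; puromycin 10 μM positive, DMSO 0.5% negative; run in parallel with 48 h PbLuc assay at 37 °C, 5% CO2; viability by CellTiter-Glo luminescence, normalized to controls.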
row,Compound,cytotoxicity at 10 µM [%]
1,COc1c(CNCc2ccc(N(C)C)nc2)c(C)nn1C,-12.3
2,COc1ccc(OC)c(S(=O)(=O)NC(=O)C(C)OC)c1 (stereo not given),-1.2
3,CC(C)(C)CN1Cc2cc3c(cc2NCCC1=O)OCO3,-84.3
4,Cn1ccnc1CN1CCOC[C@H]1c1nc(C(C)(C)C)co1,-4.13
5,Cn1cc(CN2CCC3(CCCN3Cc3cccnc3)CC2)cn1,2.43
6,Cc1cc(F)ccc1CN1CCCC2(C1)OCCO2,-11.8
7,COC[C@@]12CCO[C@@H]1CCN(C(=O)C1CC(F)(F)C1)C2,-97.4
8,Cc1ccc(C(=O)Nc2nnc(C(C)C)s2)c(-n2cnnn2)c1C,-0.649
9,CC(C)Oc1cccc(C(O)CNC(=O)NCc2cccs2)c1 (stereo not given),-2.79
10,Cc1cc(-c2nnn(CCC(N)=O)n2)ccc1F,-8.71
11,Cc1n[nH]c(C2CN(C(=O)c3ccc(=O)n(C)c3)CCO2)n1 (stereo not given),3.75
12,CN1CCCN(C[C@H]2C[C@H](CO)CN(Cc3cccnc3N)C2)CC1,-10.7
13,COc1c(CNC2CCCc3ccccc32)c(C)nn1C (stereo not given),-0.808
14,O=C1NCCO[C@H]2CN(C(=O)Cc3csc4ccccc34)CC[C@@H]12,-101
15,Cc1noc(C)c1CN1CC2(CCN(C(=O)c3c[nH]cn3)C2)CC1=O (stereo not given),-5.23
16,Cc1ccoc1C(=O)N1C[C@@H]2[C@@H](C1)OCC(=O)N2Cc1cccnc1,9.38
17,CN(C)C(=O)c1cccc(CN2CCN(CC(O)C(C)(C)C)CC2)c1 (stereo not given),1.74
18,NS(=O)(=O)CCN1CCOC(c2ccsc2)C1 (stereo not given),5.31
19,O=C(NCc1ccccc1F)N1CCC(C2OCCO2)CC1,2.76
20,CC(C)=CCC1(CO)CCCN(S(C)(=O)=O)C1 (stereo not given),-5.13
21,O=C(Cn1cc(Cl)cn1)N1CCCC(c2cc3ccccc3cn2)C1 (stereo not given),-27.3
22,Cc1cc(N2CCN(Cc3ccc(C)o3)CC2)cc(C)n1,-6.61
23,COCc1cnc2n1CCN(C1CCC1)C2C (stereo not given),4.77

row,Compound,cytotoxicity at 10 µM [%]
1,O=C(NC1(c2nnn(CCO)n2)CCCC1)c1ccccc1,14.8
2,COCCO[C@H]1CCN(Cc2ccsc2)[C@H]1Cc1cccnc1,-2.57
3,Cc1noc(C)c1CS(=O)(=O)CC(=O)NCCc1ccccc1,-5.83
4,COc1ccc(OC)c(C2CCN(C(=O)CCc3n[nH]c(N)n3)C2)c1 (stereo not given),5.27
5,CC(C)C(=O)NC1CC2(CCN(CC(=O)N(C)C)CC2)c2ccccc21 (stereo not given),-103
6,COc1ccc2nnc(CCC(=O)Nc3nc4c(s3)CCCCC4)n2n1,4.98
7,CN(CCN1CCCC1=O)CC(c1cccs1)N1CCOCC1 (stereo not given),1.52
8,Cc1ncsc1CCC(=O)NCc1cc2n(n1)CCNC2,-3.78
9,CN1CC2(CCN(C(=O)COc3ccc(Cl)cc3Cl)CC2)OC1=O,-3.25
10,O=C(NC(CC(F)(F)F)c1ccc(Cl)cc1)c1nc(=O)[nH][nH]1 (stereo not given),-5.11
11,Cc1nc2ccc(S(=O)(=O)Nc3c(C)nn(CC(=O)O)c3C)cc2s1,-2.83
12,Cc1cc(C2CCCCN2C(=O)CN2CC3(CCNCC3)OC2=O)no1 (stereo not given),8.69
13,COCCN(C)CC(=O)N1CCCC2(CCC(=O)N(CC3CC3)C2)C1 (stereo not given),0.502
14,CC(C)CN(Cc1nc2c(cnn2C)c(=O)[nH]1)CC(C)C,-5.36
15,COc1ccc(Cl)cc1CN(C)C(=O)CN1C(=O)CCC1C (stereo not given),0.277
16,Cc1cc(C(=O)N2CC[C@H]3[C@H](C[C@@H](CN4CCCC4)N3C)C2)c(C)o1,9.97
17,CCc1nnc2n1CCN(Cc1cccc3c1OCCO3)C2,-7.42
18,CN(C)C(=O)[C@H]1C[C@H]2CN(S(=O)(=O)Cc3ccccc3)C[C@@H]1O2,4.81
19,COc1cccc(NC(=O)Cn2c(=O)nc(N)c3cc(C)sc32)c1,-8.72
20,Cc1ccc(-c2ccc(Cl)nn2)cc1S(=O)(=O)N1CCOCC1,-4.26
21,CC1=C(C(=O)N2CCOC(Cc3cccc(C(F)(F)F)c3)C2)OCCO1 (stereo not given),5.31
22,O=C(O)COc1ccccc1CN1CCCC1c1cnccn1 (stereo not given),22
